Assay [1] is filed under the species Cavia porcellus. Briefly: Relative agonist molar potency on the electrically stimulated guinea pig myenteric plexus longitudinal muscle preparation at 10e-6; Inactive. It is filed as functional. The settings on record: Muscle tissue. The essentials: (§1)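 Electrically stimulated guinea pig ileum myenteric plexus–longitudinal muscle, measuring inhibition of twitch. Compounds active at 10⁻⁷ M or below were run in at least three independent preparations. Reversibility was checked with naloxone 2 × 10⁻⁶ M in the bath.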

Assay [2] has as its system Mus musculus. Briefly: Compound was evaluated for antagonist activity only at subagonistic dose levels in mice by mouse hotplate procedure; Inactive at 100 uM/kg. It is filed as functional, organism-based.
Assay [3] deals with Mus musculus. The assay is described as follows: Compound was tested for narcotic agonist activity in mice by mouse hotplate procedure; Inactive at 100 uM/kg. It is filed as functional, organism-based. The essentials:
(§2)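 Male white Swiss-Webster mice, 25–35 g, at least five per dose. Baseline taken as three reaction times 15 min apart. Drug given s.c. in physiological saline. Hot plate read 10, 15 or 30 min after dosing, depending on compound class. Analgesia means postinjection time over double the control, with a 30 s cutoff. ED50 by probit analysis on free-base molar dose.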

Assay [4] is filed under the species Mus musculus. The assay is described as follows: Narcotic antagonistic potency evaluated by morphine-induced Straub tail phenomenon in mice. It is filed as functional, organism-based. The following applies: read-out: pA2 (converted).
In assay [5] the test system is Mus musculus. The assay is described as follows: Compound was evaluated for antagonist activity only at subagonistic dose levels in mice by mouse hotplate procedure; Inactive at 30 umol/kg. It is filed as functional, organism-based.
The test system of assay [6] is Mus musculus. The assay is described as follows: Compound was tested for narcotic agonist activity in mice by mouse hotplate procedure; Inactive at 55 uM/kg. It is filed as functional, organism-based. The essentials:
as §2

For assay [7], the system named is Mus musculus. The assay is described as follows: Compound was evaluated for antagonist activity only at subagonistic dose levels in mice by mouse hotplate procedure; Inactive at 60 uM/kg. It is filed as functional, organism-based.
Assay [8] has as its system Mus musculus. Briefly: Compound was tested for narcotic agonist activity in mice by mouse hotplate procedure; Inactive at 60 uM/kg. It is filed as functional, organism-based. The essentials: as §2
The species named for assay [9] is Mus musculus. The assay is described as follows: Compound was evaluated for antagonist activity only at subagonistic dose levels in mice by mouse hotplate procedure. It is filed as functional.
For assay [10], the system named is Mus musculus. Briefly: Compound was tested for narcotic agonist activity in mice by mouse hotplate procedure; Inactive at 110 uM/kg. It is filed as functional, organism-based. The essentials:
as §2

Assay [11] is filed under the species Cavia porcellus. The assay is described as follows: Relative agonist molar potency on the electrically stimulated guinea pig myenteric plexus longitudinal muscle preparation. It is filed as functional, Muscle tissue. In a few lines: as §1
For assay [12], the system named is Mus musculus. The assay is described as follows: Compound was evaluated for antagonist activity only at subagonistic dose levels in mice by mouse hotplate procedure; Inactive at 15 umol/kg. It is filed as functional, organism-based.
The species entered for assay [13] is Mus musculus. Briefly: Compound was tested for narcotic agonist activity in mice by mouse hotplate procedure. It is filed as functional. The essentials:
as §2

The species named for assay [14] is Mus musculus. The assay is described as follows: Narcotic antagonistic potency evaluated in morphine-induced Straub tail phenomenon in mice. The following applies: read-out: pA2 (converted). It is filed as functional, organism-based.
In assay [15] the test system is Mus musculus. The assay is described as follows: Compound was tested for narcotic agonist activity in mice by mouse hotplate procedure; Inactive at 120 uM/kg. It is filed as functional, organism-based. The essentials:
as §2

For assay [16], the system named is Mus musculus. Briefly: Compound was evaluated for antagonist activity only at subagonistic dose of 120 uM/kg levels in mice by mouse hotplate procedure. It is filed as functional.
In assay [17] the test system is Mus musculus. The assay is described as follows: Compound was evaluated for antagonist activity only at subagonistic dose levels in mice by mouse hotplate procedure; Inactive at 115 uM/kg. It is filed as functional, organism-based.
In assay [18] the test system is Mus musculus. The assay is described as follows: Compound was tested for narcotic agonist activity in mice by mouse hotplate procedure; Inactive at 115 uM/kg. It is filed as functional, organism-based. The essentials: as §2
For assay [19], the species on record is Mus musculus. The assay is described as follows: Compound was evaluated for antagonist activity only at subagonistic dose levels by mouse hotplate procedure. It is filed as functional.
Assay [20] concerns Mus musculus. Briefly: Compound was evaluated for antagonist activity only at subagonistic dose levels in mice by mouse hotplate procedure; Inactive at 17 uM/kg. It is filed as functional, organism-based.
In assay [21] the test system is Mus musculus. The assay is described as follows: Compound was evaluated for antagonist activity only at subagonistic dose levels in mice by mouse hotplate procedure; Inactive at 26 uM/kg. It is filed as functional, organism-based.
The species entered for assay [22] is Mus musculus. Briefly: Compound was tested for narcotic agonist activity (effective dose) by mouse hotplate procedure.

Consider 14 compounds from ChEMBL document CHEMBL1121652, “Allylprodine analogues as receptor probes. Evidence that phenolic and nonphenolic ligands interact with different subsites on identical opioid receptors” (J Med Chem, 1981).

The source made the active and inactive calls.

As a reminder, the ED50 is the midpoint of the dose-response relation. The Inhibition is the percentage by which the read-out fell short of the control. Higher therefore signals strong suppression.

For `CCC[C@H]1CN(C)CC[C@@]1(OC(=O)CC)c1cccc(O)c1`, the Potency entry in the assay listed under Cavia porcellus [1] is “inactive”. For the same compound, the AD50 result in the assay with Mus musculus [2] was “inactive”. Besides, the ED50 result with Mus musculus [3] was “inactive”. Further, the Kb in the assay filed under Mus musculus [4] was no less than 1 µM.
On to `C=CC[C@H]1CN(CC=C)CC[C@@]1(OC(=O)CC)c1cccc(O)c1`, for which the Potency result in the assay listed under Cavia porcellus [1] is “inactive”. Besides, the AD50 result with Mus musculus [5] was “inactive”. Moreover, in the assay with Mus musculus [6], the ED50 result was “inactive”. Also, the Kb in the assay filed under Mus musculus [4] is no less than 1 µM.
Regarding `C=CC[C@H]1CN(C)CC[C@@]1(OC(=O)CC)c1cccc(O)c1`, the Potency result in the assay filed under Cavia porcellus [1] is “inactive”. In the assay on Mus musculus [7], the AD50 result was “inactive”. Besides, in the assay with Mus musculus [8], the ED50 entry is “inactive”. The Kb in the assay listed under Mus musculus [4] is no less than 1 µM.
As to `CCC[C@@H]1CN(C)CC[C@@]1(OC(=O)CC)c1cccc(O)c1`, the Potency result in the assay filed under Cavia porcellus [1] was “inactive”. Besides, in the assay on Mus musculus [2], the AD50 result is “inactive”. Further, the ED50 entry with Mus musculus [3] is “inactive”. The Kb in the assay listed under Mus musculus [4] is no less than 1 µM.
Regarding `C=CC[C@@H]1CN(CC=C)CC[C@@]1(OC(=O)CC)c1cccc(O)c1`, the Potency entry in the assay filed under Cavia porcellus [1] was “inactive”. For the same compound, the AD50 in the assay listed under Mus musculus [9] amounted to 74.13 µM/kg. Moreover, the ED50 entry in the assay on Mus musculus [10] was “inactive”. Besides, in the assay filed under Mus musculus [4], the Kb was no less than 1 µM.
For the compound `C=CC[C@@H]1CN(C)CC[C@@]1(OC(=O)CC)c1cccc(OC)c1`, the Potency in the assay listed under Cavia porcellus [11] came to 0.12. Moreover, in the assay with Mus musculus [12], the AD50 result is “inactive”. Besides, the Kb in the assay filed under Mus musculus [4] was no less than 1 µM. In the assay filed under Mus musculus [13], this compound came in with an ED50 of 34.7 µmol/kg.
For the compound `C=CCN1CC[C@]23c4c5ccc(O)c4O[C@H]2C(=O)CC[C@@]3(O)[C@H]1C5` [NALOXONE], in the assay listed under Mus musculus [14], the Kb is 0.00295 µM.
Consider `C=CC[C@@H]1CN(C)CC[C@@]1(OC(=O)CC)c1cccc(O)c1`, for which the Potency result in the assay listed under Cavia porcellus [1] was “inactive”. For the same compound, in the assay with Mus musculus [15], the ED50 result is “inactive”. This compound registered an AD50 in the assay with Mus musculus [16] of 12%. Moreover, in the assay listed under Mus musculus [4], the Kb was no less than 1 µM.
For `C=CC[C@H]1CN(C)CC[C@@]1(OC(=O)CC)c1cccc(OC)c1`, the Potency result in the assay listed under Cavia porcellus [1] was “inactive”. For the same compound, the AD50 entry in the assay with Mus musculus [17] is “inactive”. Also, the ED50 result in the assay on Mus musculus [18] is “inactive”. Also, in the assay listed under Mus musculus [4], the Kb was no less than 1 µM.
Turning to `C=CC[C@@H]1CN(C)CC[C@@]1(OC(=O)CC)c1ccccc1`, in the assay filed under Cavia porcellus [11], the Potency is 4.51. The Kb in the assay filed under Mus musculus [4] is no less than 1 µM. It took a dose of 0.54 µmol/kg to reach the 50% effect level in the assay filed under Mus musculus [13] (ED50).
As for `O=C1CC[C@@]2(O)[C@H]3Cc4ccc(O)c5c4[C@@]2(CCN3CC2CC2)[C@H]1O5` [NALTREXONE], in the assay listed under Mus musculus [14], the Kb was greater than 1 µM. Besides, the AD50 in the assay filed under Mus musculus [19] was determined as 0.031 µM/kg.
As for `CCC(=O)OC1(c2cccc(O)c2)CCN(C)CC1`, in the assay filed under Cavia porcellus [11], the Potency is 0.011. Further, in the assay with Mus musculus [20], the AD50 entry is “inactive”. For the same compound, in the assay listed under Mus musculus [4], the Kb was no less than 1 µM. The compound further yielded an ED50 in the assay listed under Mus musculus [13] of 110 µmol/kg.
On to `C=CC[C@@H]1CN(CC=C)CC[C@@]1(OC(=O)CC)c1cccc(OC)c1`, for which, in the assay listed under Cavia porcellus [11], the Potency is given as 0.033. In the assay on Mus musculus [21], the AD50 entry is “inactive”. Moreover, the Kb in the assay listed under Mus musculus [4] was no less than 1 µM. The Inhibition in the assay filed under Mus musculus [13] worked out at 17%.
On to `CN1CC[C@]23c4c5ccc(O)c4O[C@H]2[C@@H](O)C=C[C@H]3[C@H]1C5` [MORPHINE], for which the ED50 in the assay filed under Mus musculus [22] came out at 12.4 µmol/kg.
